Results: ChEMBL document CHEMBL1134978, “Novel 2,5-dideoxystreptamine derivatives targeting the ribosomal decoding site RNA” (Bioorg Med Chem Lett, 2002)
pIC50: −log10 of the molar value.

The molecules below were run against Nucleic Acid (assay: In vitro inhibition of decoding site of bacterial rRNA (within the 30S ribosomal subunit) encoding luciferase reporter in transcription-translation assay).
Format: functional, Bacteria
Procedure, shortened: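 Coupled transcription–translation in bacterial S30 extract. Compounds were preincubated with the extract, then NTPs, amino acids and a plasmid encoding firefly luciferase were added, and plates were incubated 20 min at 25 °C. After chilling on ice, luciferin substrate was added for 15 min at room temperature and luminescence was read. Doses spanned 1 mM to 100 nM with six replicates per concentration. IC50 came from a variable-slope fit of light units vs log(c).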

| Structure (SMILES) | pIC50 |
| --- | --- |
| NC1CC(N)C(C(=O)N2CCNCC2)CC1O (configuration not stated) | < 3.00 |
| NC1CC(N)C(C(=O)NCCCN2CCCC2=O)CC1O (configuration not stated) | < 3.00 |
| N#Cc1cccc(NC(=O)C2CC(O)C(N)CC2N)c1 (configuration not stated) | 3.35 |
| NC1CC(N)C(C(=O)NCCN2CCOCC2)CC1O (configuration not stated) | < 3.00 |
| NC(=O)C1CC(O)C(N)CC1N (configuration not stated) | < 3.00 |
| NC1CC(N)C(C(=O)Nc2ccc(-c3cnco3)cc2)CC1O (configuration not stated) | 4.23 |
| N[C@@H]1C[C@H](N)[C@@H](O)[C@H](O)[C@H]1O | < 3.00 |
| NC1CC(N)C(C(=O)N2CCC3(CC2)OCCO3)CC1O (configuration not stated) | < 3.00 |
| NC1CC(N)C(C(=O)Nc2ccc(-n3ccnc3)cc2)CC1O (configuration not stated) | 3.54 |
| NC(=O)[C@H]1CCCN1C(=O)C1CC(O)C(N)CC1N (some centres not stated) | < 3.00 |
| NC1CC(N)C(C(=O)N2CCN(C3=NCCCN3)CC2)CC1O (configuration not stated) | < 3.00 |
| NC1CC(N)C(OC2OC(CO)C(O)C(O)C2N)C(O)C1O (configuration not stated) | 5.41 |
